# Experimental data from different studies.
# Protocols differ between the studies behind these lines.
# Adora1: Adenosine receptor A1 (Adora1, Rattus norvegicus, UniProt P25099)
# CA9: Carbonic anhydrase 9 (CA9, Homo sapiens, UniProt Q16790)
# gyrB: DNA gyrase subunit B (gyrB, Escherichia coli, UniProt P0AES6)
# PKN1: Serine/threonine-protein kinase N1 (PKN1, Homo sapiens, UniProt Q16512)
# GRM4: Metabotropic glutamate receptor 4 (GRM4, Homo sapiens, UniProt Q14833)
# Melanocortin receptor 5: Melanocortin receptor 5 (Mus musculus, UniProt P41149)
SMILES,target,read-out,mode,technique,notes,measurement,value
CCCCCC(C)N1CCCn2c1nc1c2c(=O)n(C)c(=O)n1C (centres unmarked),Adora1,ligand displacement,,radioligand,cell membranes,Ki,> 25 µM
Cc1cnc(-c2ccc(-c3ccc(NC(=O)Nc4c(F)cc(F)cc4F)cc3F)c3c2C(=O)NC3)[nH]1,"Serine/threonine-protein kinase 26 (STK26, Homo sapiens, UniProt Q9P289)",binding,,competition with immobilised ligand,,Kd,8.2 nM
Cc1cc(C)cc(C(=O)N2CCCC(C(=O)N(C)C(C)c3ccc(S(N)(=O)=O)cc3)C2)c1 (centres unmarked),CA9,enzyme activity,inhibitor,,,IC50,60 nM
CC(C)CC(C)N1CCCn2c1nc1c2c(=O)n(C)c(=O)n1C (centres unmarked),Adora1,ligand displacement,,radioligand,cell membranes,Ki,> 25 µM
CNc1cccc2cc(C(=O)Nc3cccc(C(=O)O)c3)c(=O)[nH]c12,gyrB,binding,,ITC,,Kd,23 nM
Cc1ccc(S(N)(=O)=O)c(C(=O)Nc2ccc(NC(=O)NCC3CCCO3)cc2)c1 (centres unmarked),CA9,enzyme activity,inhibitor,,,IC50,7880 nM
COc1ccc(-c2nsc(NC(=O)[C@@H]3C[C@H]3C)c2C)cc1,"Metabotropic glutamate receptor 1 (GRM1, Homo sapiens, UniProt Q13255)",calcium signal,agonist,,,EC50,> 25000 nM
CNC(=O)c1cccc2oc(C(=O)NC3CCCN(CC(=O)Nc4ccc(S(N)(=O)=O)cc4)C3)cc12 (centres unmarked),CA9,enzyme activity,inhibitor,,,IC50,70.8 nM
Cc1cc2nc3c(=O)[nH]c(=O)nc-3n(C[C@H](O)[C@H](O)[C@H](O)COP(=O)(O)OP(=O)(O)OC[C@H]3O[C@@H](n4cnc5c(N)ncnc54)[C@H](O)[C@@H]3O)c2cc1C,"RNA-binding protein 14 (Homo sapiens, UniProt Q96PK6)",binding,,,lysate,Kd,32 nM
CNc1cccc2cc(C(=O)NCc3cccc(C(=O)O)c3)c(=O)[nH]c12,gyrB,binding,,ITC,,Kd,390 nM
CC(C)NC[C@@H](C(=O)N1CCN(c2ncnc3c2[C@H](C)C[C@H]3O)CC1)c1ccc(Cl)cc1,PKN1,enzyme activity,inhibitor,,,IC50,30 nM
C=CCN1CCCn2c1nc1c2c(=O)n(C)c(=O)n1C,Adora1,ligand displacement,,radioligand,cell membranes,Ki,4.4 µM
NS(=O)(=O)c1ccc(NC(=O)NCc2cccc(NC(=O)C3CC3)c2)cc1,CA9,enzyme activity,inhibitor,,,IC50,55 nM
O=C(Nc1ccc(N2C(=O)c3ccccc3C2=O)c(Cl)c1)c1ncccc1Cl,GRM4,calcium signal,agonist,,,EC50,> 10000 nM
CC(C)N1CCCn2c1nc1c2c(=O)n(C)c(=O)n1C,Adora1,ligand displacement,,radioligand,cell membranes,Ki,> 25 µM
O=C(O)c1cccc(CCNC(=O)c2cc3ccccc3[nH]c2=O)c1,gyrB,binding,,ITC,,Kd,1400 nM
CCCC[C@H](NC(=O)[C@@H](NC(=O)[C@@H](N)Cc1ccc(O)cc1)C(C)C)C(=O)NCC(=O)N[C@@H](Cc1c[nH]cn1)C(=O)N[C@@H](Cc1ccccc1)C(=O)N[C@@H](CCCNC(=N)N)C(=O)N[C@H](Cc1c[nH]c2ccccc12)C(=O)N[C@@H](CC(=O)O)C(=O)N[C@@H](CCCNC(=N)N)C(=O)N[C@@H](Cc1ccccc1)C(=O)NCC(=O)O,Melanocortin receptor 5,reporter gene,agonist,,,EC50,10 nM
CC(=O)Nc1cccc2c1CC(C)N2Cc1ccoc1C(=O)Nc1ccc(S(N)(=O)=O)cc1 (centres unmarked),CA9,enzyme activity,inhibitor,,,IC50,37.2 nM
N=C(N)NCCC[C@H](NC(=O)[C@H](CC(=O)O)NC(=O)[C@@H](N)Cc1c[nH]c2ccccc12)C(=O)N[C@@H](Cc1ccccc1)C(=O)NCC(=O)O,Melanocortin receptor 5,reporter gene,agonist,,,EC50,> 100000 nM
CNc1cccc2cc(C(=O)NCCc3cccc(C(=O)O)c3)c(=O)[nH]c12,gyrB,binding,,ITC,,Kd,23 nM
NS(=O)(=O)c1ccc(C(=O)N2CCCC(CNc3ccc(Cl)cc3)C2)cc1Cl (centres unmarked),CA9,enzyme activity,inhibitor,,,IC50,206 nM
CO[C@@]1(NC(=O)C2SC(=C(C(N)=O)C(=O)O)S2)C(=O)N2C(C(=O)O)=C(CSc3nnnn3C)CS[C@@H]21 (some centres unmarked),"Phosphatidylethanolamine-binding protein 1 (Homo sapiens, UniProt P30086)",binding,,,,Kd,35800 nM
O=S(=O)(NCCNC/C=C/c1ccc(Br)cc1)c1cccc2cnccc12,PKN1,enzyme activity,inhibitor,,,IC50,155 nM
N=C(N)NCCC[C@H](NC(=O)[C@H](CC(=O)O)NC(=O)[C@H](Cc1c[nH]c2ccccc12)NC(=O)[C@H](CCCNC(=N)N)NC(=O)[C@@H](N)Cc1ccccc1)C(=O)N[C@@H](Cc1ccccc1)C(=O)NCC(=O)O,Melanocortin receptor 5,reporter gene,agonist,,,EC50,13500 nM
CC(C)CCCC(C)N1CCCn2c1nc1c2c(=O)n(C)c(=O)n1C (centres unmarked),Adora1,ligand displacement,,radioligand,cell membranes,Ki,7.69 µM
CSCC[C@H](NC(=O)[C@@H](NC(=O)[C@@H](N)Cc1ccc(O)cc1)C(C)C)C(=O)NCC(=O)N[C@@H](Cc1c[nH]cn1)C(=O)N[C@@H](Cc1ccccc1)C(=O)N[C@@H](CCCNC(=N)N)C(=O)N[C@@H](Cc1c[nH]c2ccccc12)C(=O)O,Melanocortin receptor 5,reporter gene,agonist,,,EC50,710 nM
CCCN1CCN(c2ccc(-c3cncc(Cl)c3N3CCC4(CCNC4=O)CC3)cc2)CC1,"NUAK family SNF1-like kinase 2 (NUAK2, Homo sapiens, UniProt Q9H093)",cell-free assay,,,lysate,Kd,23300 nM
CSCC[C@H](NC(=O)[C@@H](NC(=O)[C@@H](N)Cc1ccc(O)cc1)C(C)C)C(=O)NCC(=O)N[C@@H](Cc1c[nH]cn1)C(=O)N[C@@H](Cc1ccccc1)C(=O)N[C@@H](CCCNC(=N)N)C(=O)N[C@@H](Cc1c[nH]c2ccccc12)C(=O)N[C@@H](CC(=O)O)C(=O)N[C@@H](CCCNC(=N)N)C(=O)O,Melanocortin receptor 5,reporter gene,agonist,,,EC50,62 nM
O=C(Nc1ccc(N2C(=O)c3ccccc3C2=O)c(Cl)c1)c1ncccc1O,GRM4,calcium signal,agonist,,,EC50,130 nM
N=C(N)NCCC[C@H](NC(=O)[C@H](CC(=O)O)NC(=O)[C@H](Cc1c[nH]c2ccccc12)NC(=O)[C@H](CCCNC(=N)N)NC(=O)[C@H](Cc1ccccc1)NC(=O)[C@H](Cc1c[nH]cn1)NC(=O)CN)C(=O)N[C@@H](Cc1ccccc1)C(=O)NCC(=O)O,Melanocortin receptor 5,reporter gene,agonist,,,EC50,290 nM
Cc1cc(C(=O)Nc2ccccc2C(=O)NCc2cn(C)nn2)c(C)n1Cc1ccc(S(N)(=O)=O)cc1,CA9,enzyme activity,inhibitor,,,IC50,38.9 nM
N=C(N)NCCC[C@H](NC(=O)[C@@H](N)CC(=O)O)C(=O)N[C@@H](Cc1ccccc1)C(=O)O,Melanocortin receptor 5,reporter gene,agonist,,,EC50,> 100000 nM
CNc1cccc2cc(C(=O)NCCc3ccc(C(=O)O)cc3)c(=O)[nH]c12,gyrB,binding,,ITC,,Kd,23 nM
NS(=O)(=O)c1cccc(NC(=O)CCN2CCC(c3cccc4[nH]ccc34)CC2)c1,CA9,enzyme activity,inhibitor,,,IC50,11000 nM
CSCC[C@H](NC(=O)[C@@H](NC(=O)[C@@H](N)Cc1ccc(O)cc1)C(C)C)C(=O)NCC(=O)N[C@@H](Cc1c[nH]cn1)C(=O)N[C@@H](Cc1ccccc1)C(=O)N[C@@H](CCCNC(=N)N)C(=O)N[C@@H](Cc1c[nH]c2ccccc12)C(=O)N[C@@H](CC(=O)O)C(=O)O,Melanocortin receptor 5,reporter gene,agonist,,,EC50,73 nM
